Experimental data published in ChEMBL document CHEMBL3763086, “Salicylanilide N-monosubstituted carbamates: Synthesis and in vitro antimicrobial activity” (2016).
Values after ≈ are worked out from the molar mass of the structure shown.

Tests used:
Format in all cases: functional
[1] = test system: Staphylococcus aureus; test: Antibacterial activity against Staphylococcus aureus CCM 4516/08 after 24 hrs by microbroth dilution method; conditions: CCM 4516/08, 24 h
In short: (§1)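 Microbroth dilution modified per M07-A07 in Mueller-Hinton broth, pH 7.4 (±0.2). Inoculum in sterile water adjusted to 0.5 McFarland. MIC taken as growth reduction of at least 90% (IC90) versus control, read visually and at 540 nm after 24 and 48 h incubation in the dark.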

[2] = test system: Klebsiella pneumoniae; test: Antibacterial activity against ESBL-positive Klebsiella pneumoniae J 14368/08 after 24 hrs by microbroth dilution method; conditions: J 14368/08, 24 h; in short: as §1
[3] = test system: Nakaseomyces glabratus; test: Antifungal activity against Candida glabrata 20/I after 24 hrs by microbroth dilution method
[4] = test system: Staphylococcus aureus; test: Antibacterial activity against methicillin-resistant Staphylococcus aureus H 5996/08 after 24 hrs by microbroth dilution method; conditions: H 5996/08, 24 h
In short: (§2)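 Microdilution broth method modified after M07-A07 in Mueller-Hinton broth adjusted to pH 7.4 (±0.2). Inoculum prepared in sterile water to 0.5 McFarland (1.5 × 10^8 CFU/mL). MIC taken as growth reduction versus control (IC95 per table header), read visually and spectrophotometrically at 540 nm after 24 and 48 h incubation in the dark.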

[5] = test system: Trichophyton mentagrophytes; test: Antifungal activity against Trichophyton mentagrophytes 445 after 120 hrs by microbroth dilution method; conditions: Trichophyton mentagrophytes, 445, 120 h
[6] = test system: Pichia kudriavzevii; test: Antifungal activity against Candida krusei E28 after 24 hrs by microbroth dilution method; conditions: E28, 24 h
[7] = test system: Enterococcus sp.; test: Antibacterial activity against Enterococcus sp. J 14365/08 after 24 hrs by microbroth dilution method; conditions: J 14365/08, 24 h; in short: as §1
[8] = test system: Pichia kudriavzevii; test: Antifungal activity against Candida krusei E28 after 48 hrs by microbroth dilution method; conditions: E28, 48 h
[9] = test system: Candida tropicalis; test: Antifungal activity against Candida tropicalis 156 after 24 hrs by microbroth dilution method; conditions: Candida tropicalis, 156, 24 h
[10] = test system: Candida albicans; test: Antifungal activity against Candida albicans ATCC 44859 after 48 hrs by microbroth dilution method; conditions: ATCC 44859, 48 h
[11] = test system: Staphylococcus epidermidis; test: Antibacterial activity against Staphylococcus epidermidis H 6966/08 after 24 hrs by microbroth dilution method; conditions: H 6966/08, 24 h; in short: as §1
[12] = test system: Trichosporon asahii; test: Antifungal activity against Trichosporon asahii 1188 after 24 hrs by microbroth dilution method; conditions: Trichosporon asahii, 1188, 24 h
[13] = test system: Staphylococcus aureus; test: Antibacterial activity against methicillin-resistant Staphylococcus aureus H 5996/08 after 48 hrs by microbroth dilution method; conditions: H 5996/08, 48 h; in short: as §2
[14] = test system: Enterococcus sp.; test: Antibacterial activity against Enterococcus sp. J 14365/08 after 48 hrs by microbroth dilution method; conditions: J 14365/08, 48 h; in short: as §1
[15] = test system: Klebsiella pneumoniae; test: Antibacterial activity against Klebsiella pneumoniae D 11750/08 after 24 hrs by microbroth dilution method; conditions: D 11750/08, 24 h; in short: as §1
[16] = test system: Lichtheimia corymbifera; test: Antifungal activity against Absidia corymbifera 272 after 48 hrs by microbroth dilution method; conditions: Lichtheimia corymbifera, 272, 48 h
[17] = test system: Candida tropicalis; test: Antifungal activity against Candida tropicalis 156 after 48 hrs by microbroth dilution method; conditions: Candida tropicalis, 156, 48 h
[18] = test system: Lichtheimia corymbifera; test: Antifungal activity against Absidia corymbifera 272 after 24 hrs by microbroth dilution method; conditions: Lichtheimia corymbifera, 272, 24 h
[19] = test system: Nakaseomyces glabratus; test: Antifungal activity against Candida glabrata 20/I after 48 hrs by microbroth dilution method
[20] = test system: Klebsiella pneumoniae; test: Antibacterial activity against Klebsiella pneumoniae D 11750/08 after 48 hrs by microbroth dilution method; conditions: D 11750/08, 48 h; in short: as §1
[21] = test system: Staphylococcus epidermidis; test: Antibacterial activity against Staphylococcus epidermidis H 6966/08 after 48 hrs by microbroth dilution method; conditions: H 6966/08, 48 h; in short: as §1
[22] = test system: Escherichia coli; test: Antibacterial activity against Escherichia coli CCM 4517 after 24 hrs by microbroth dilution method; conditions: CCM 4517, 24 h; in short: as §1
[23] = test system: Candida albicans; test: Antifungal activity against Candida albicans ATCC 44859 after 24 hrs by microbroth dilution method; conditions: ATCC 44859, 24 h
[24] = test system: Klebsiella pneumoniae; test: Antibacterial activity against ESBL-positive Klebsiella pneumoniae J 14368/08 after 48 hrs by microbroth dilution method; conditions: J 14368/08, 48 h; in short: as §1
[25] = test system: Trichophyton mentagrophytes; test: Antifungal activity against Trichophyton mentagrophytes 445 after 72 hrs by microbroth dilution method; conditions: Trichophyton mentagrophytes, 445, 72 h
[26] = test system: Escherichia coli; test: Antibacterial activity against Escherichia coli CCM 4517 after 48 hrs by microbroth dilution method; conditions: CCM 4517, 48 h; in short: as §1
[27] = test system: Trichosporon asahii; test: Antifungal activity against Trichosporon asahii 1188 after 48 hrs by microbroth dilution method; conditions: Trichosporon asahii, 1188, 48 h
[28] = test system: Staphylococcus aureus; test: Antibacterial activity against Staphylococcus aureus CCM 4516/08 after 48 hrs by microbroth dilution method; conditions: CCM 4516/08, 48 h; in short: as §2

Structure (SMILES) | MIC [1] [µM] | MIC [2] [µM] | MIC [3] [µM] | MIC [4] [µM] | MIC [5] [µM] | MIC [6] [µM] | MIC [7] [µM] | MIC [8] [µM] | MIC [9] [µM] | MIC [10] [µM] | MIC [11] [µM] | MIC [12] [µM] | MIC [13] [µM] | MIC [14] [µM] | MIC [15] [µM] | MIC [16] [µM] | MIC [17] [µM] | MIC [18] [µM] | MIC [19] [µM] | MIC [20] [µM] | further results
O=C(NCc1ccccc1)Oc1ccc(Cl)cc1C(=O)Nc1ccc(Cl)cc1 | 3.9 (≈ 1.62 µg/mL) | 62.5 (≈ 26 µg/mL) | > 125 | 7.81 (≈ 3.24 µg/mL) | 1.95 (≈ 0.81 µg/mL) | 62.5 (≈ 26 µg/mL) | > 125 | 62.5 (≈ 26 µg/mL) | > 125 | > 125 | 3.9 (≈ 1.62 µg/mL) | 15.6 (≈ 6.49 µg/mL) | 15.6 (≈ 6.49 µg/mL) | > 125 | 125 (≈ 51.9 µg/mL) | > 125 | > 125 | > 125 | > 125 | 125 (≈ 51.9 µg/mL) | MIC [21]: 3.9 µM (≈ 1.62 µg/mL); MIC [22]: > 125 µM; MIC [23]: > 125 µM; MIC [24]: 125 µM (≈ 51.9 µg/mL); MIC [25]: 1.95 µM (≈ 0.81 µg/mL); MIC [26]: > 125 µM; MIC [27]: 15.6 µM (≈ 6.49 µg/mL); MIC [28]: 15.6 µM (≈ 6.49 µg/mL)
O=C(NCc1ccccc1)Oc1ccc(Cl)cc1C(=O)Nc1ccc(F)cc1 | 15.6 (≈ 6.23 µg/mL) | > 500 | 125 (≈ 49.9 µg/mL) | 15.6 (≈ 6.23 µg/mL) | 250 (≈ 99.7 µg/mL) | 250 (≈ 99.7 µg/mL) | > 500 | > 250 | > 250 | > 250 | 15.6 (≈ 6.23 µg/mL) | 125 (≈ 49.9 µg/mL) | 31.2 (≈ 12.5 µg/mL) | > 500 | > 500 | > 250 | > 250 | 250 (≈ 99.7 µg/mL) | > 250 | > 500 | MIC [21]: 15.6 µM (≈ 6.23 µg/mL); MIC [22]: > 500 µM; MIC [23]: 250 µM (≈ 99.7 µg/mL); MIC [24]: > 500 µM; MIC [25]: 250 µM (≈ 99.7 µg/mL); MIC [26]: > 500 µM; MIC [27]: > 250 µM; MIC [28]: 15.6 µM (≈ 6.23 µg/mL)
O=C(NCCc1ccccc1)Oc1ccccc1C(=O)Nc1ccccc1 | 125 (≈ 45.1 µg/mL) | > 500 | 250 (≈ 90.1 µg/mL) | 125 (≈ 45.1 µg/mL) | 62.5 (≈ 22.5 µg/mL) | 125 (≈ 45.1 µg/mL) | > 500 | 125 (≈ 45.1 µg/mL) | > 500 | > 500 | 125 (≈ 45.1 µg/mL) | > 500 | 125 (≈ 45.1 µg/mL) | > 500 | > 500 | > 500 | > 500 | > 500 | 250 (≈ 90.1 µg/mL) | > 500 | MIC [21]: 125 µM (≈ 45.1 µg/mL); MIC [22]: > 500 µM; MIC [23]: > 500 µM; MIC [24]: > 500 µM; MIC [25]: 62.5 µM (≈ 22.5 µg/mL); MIC [26]: > 500 µM; MIC [27]: > 500 µM; MIC [28]: 125 µM (≈ 45.1 µg/mL)
